Screening data from PubChem.
Rows were chosen to be rich in hits. Some 3.7% of all compounds tested hit in one or more screens of this group.
NPY1 pot ag – potentiates or activates human NPY-Y1 receptor; P25929; NPY-Y1 expressing cells, potentiator/agonist activation; activation, % at 3.6 µM; hit rate 0.37% among 220,000; AID 1304; in the data active = activation above about 33%, passing the limit was not always enough;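 note: cells stimulated with NPY at EC10 then isoproterenol at EC100; 0% = low agonist plus stimulus and 100% = saturating agonist plus stimulus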
NPY-Y1 antag – NPY-Y1 (human) receptor antagonism; P25929; HEK293-CNG Y1 cells, membrane potential fluorescence; NPY at EC95, then isoproterenol; inhibition, % at 3.6 µM; hit rate 1% among 200,000;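 active = inhibition above the campaign mean inhibition of all tested compounds plus 3 SD, cut at about 20% in these data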;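 note: 0% = DMSO wells given NPY plus isoproterenol and 100% = isoproterenol alone without NPY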
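Material: HEK293 Y1/CNG channel cell line | Also added: NPY (25 nM), isoproterenol (1 µM), Ro 20-1724 (25 µM) | Compound: One concentration, 3.6 µM, in 0.4% DMSO | Schedule: 3 h dye uptake, 1 h room-temperature compound, 45 min post-isoproterenol | Signal: Membrane-potential fluorescent dye readout | Read-out: % inhibition of NPY effect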
NPY-Y2 antag – blocks the human neuropeptide Y Y2 receptor; inhibition, % at 2.7 µM; hit rate 0.99% among 140,000; NPY-Y2 expressing cells, antagonist mode; AID 793; in the data active = inhibition above about 17%;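 note: 0% = vehicle with agonist challenge and 100% = reference antagonist with challenge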
Target sequence (P49146 whole entry, looked up): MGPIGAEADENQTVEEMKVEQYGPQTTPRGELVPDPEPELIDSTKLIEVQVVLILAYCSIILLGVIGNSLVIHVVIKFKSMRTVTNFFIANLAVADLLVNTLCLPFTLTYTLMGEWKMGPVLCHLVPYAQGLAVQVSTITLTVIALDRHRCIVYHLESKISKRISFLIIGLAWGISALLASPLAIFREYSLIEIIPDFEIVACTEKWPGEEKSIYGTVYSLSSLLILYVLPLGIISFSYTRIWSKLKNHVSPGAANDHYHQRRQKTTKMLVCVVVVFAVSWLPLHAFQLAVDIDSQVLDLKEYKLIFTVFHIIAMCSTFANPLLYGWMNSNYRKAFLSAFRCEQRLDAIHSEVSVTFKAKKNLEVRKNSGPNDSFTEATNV
NPY2 pot ag – human NPY-Y2 potentiation or agonism, primary screen; cells expressing NPY-Y2, potentiator/agonist read-out; activation, % at 3.6 µM; hit rate 0.45% among 220,000; in the data active = activation above about 27%;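 note: cells stimulated with NPY near EC25 plus isoproterenol at EC100; 0% = vehicle plus submaximal agonist and 100% = vehicle plus saturating agonist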
Furin inhibitor – blocks human furin protease activity; P09958; AID 463115; purified furin, fluorogenic substrate cleavage; hit rate 0.061% among 220,000; inhibition, % at 20 µM or 30 µM; in the data active = inhibition above about 25%
Cl transport mod – KCC2 (human) Cl- transport modulation. KCC2 cells, thallium flux FluoZin-2 fluorescence. hit rate 2.2% among 190,000. Q9H2X9. B-score of Tl+ flux slope (higher = more flux/activation; lower = inhibition) at 10 µM;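 active = thallium flux slope and its plate-corrected score both differing from the plate sample mean at a set confidence after two filtering rounds, in either direction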;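 note: slope of fluorescence scaled to starting intensity during 10 to 20 s after thallium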
KCC2 sec1 – confirmation of human KCC2 transport modulators | hit rate 15% among 3,700 | HEK293-KCC2, thallium flux, FluoZin2 fluorescence; active compounds read high | AID 1713 | normalised thallium flux (F/F0 slope) at 10 µM | shares compounds with Cl transport mod;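 active = thallium flux slope above the same plate's solvent-only control mean plus 3 SD; inconclusive = the two replicate wells disagree; inactive = no significant difference from solvent-only control wells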
KCC2 bumet counter – thallium flux despite bumetanide block in KCC2 cells, secondary assay 3; shares compounds with Cl transport mod; HEK293-KCC2 + bumetanide/ouabain, thallium flux FluoZin2; active compounds read high; normalized thallium flux at 10 µM; hit rate 49% among 3,700;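 active = thallium entry rate above the same plate's blocked-transporter control wells by more than 3 SD; inconclusive = the two repeat wells disagree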;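 note: raw slope of fluorescence over initial fluorescence between 10 and 20 s after thallium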
KCC2 secondary2 – confirmation of human KCC2 transport modulators; shares compounds with Cl transport mod; HEK293-KCC2, thallium flux FluoZin2 fluorescence; actives lie on both sides; F/F0 rise rate, 10–20 s post-thallium; hit rate 23% among 3,700; normalized thallium flux at 10 µM;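 active = thallium flux slope more than 3 SD above or below the plate's solvent-only control mean, mostly below; inconclusive = the two repeat wells disagreed; inactive = no significant shift from solvent-only controls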;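 note: raw slope with 0.1% DMSO as baseline and bumetanide as block control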
HEK counter1 – acts in parental HEK cells, KCC2 counter-screen; shares compounds with Cl transport mod; HEK293 parental cells, thallium flux FluoZin2, ouabain; baseline-ratio fluorescence slope, 10–20 s after thallium; thallium flux rate (normalised fluorescence) at 10 µM; hit rate 46% among 3,700; AID 1716;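 active = thallium flux rate significantly above the same plate's solvent-only control wells, beyond their mean plus 3 SD; inconclusive = the two replicate wells gave conflicting results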
KCC2 ouabain – modulates human KCC2 on retest with ouabain | shares compounds with Cl transport mod | raw Tl+ flux slope (below DMSO = inhibition, above = activation) at 10 µM | HEK293-KCC2, thallium flux FluoZin2 fluorescence; bidirectional: low = inhibitor, high = activator | AID 1717 | hit rate 48% among 3,700;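 active = thallium flux slope beyond 3 SD from same-plate DMSO control mean in most replicates, usually higher, sometimes lower; inconclusive = repeat tests gave conflicting results; inactive = no significant difference from controls in most replicates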;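 note: slope of initial-normalized fluorescence between seconds 10 and 20 after thallium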
HEK293 Tl flux2 – acts in parental HEK cells, second KCC2 counter-screen. shares compounds with Cl transport mod. HEK293 parental, thallium flux FluoZin-2 fluorescence slope. thallium flux slope at 10 µM. hit rate 33% among 3,700;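 active = thallium flux slope above the same plate's solvent-control mean plus 3 SD in both duplicate wells; inconclusive = duplicate wells that disagreed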;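 note: run without ouabain in cells lacking the KCC2 cotransporter; slope of fluorescence scaled to its starting value between 10 and 20 s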
Starred values were filed as active, the others as inactive.

Results for COCCCNCCOc1ccccc1-c1ccccc1 ?
NPY1 pot ag: -21; NPY-Y1 antag: 7; NPY-Y2 antag: 14; NPY2 pot ag: 4; Furin inhibitor: -12; Cl transport mod: -0.58

How did O=C1CCN(S(=O)(=O)c2ccccc2)N1 do in these assays?
NPY1 pot ag: -4; NPY-Y1 antag: 1; NPY-Y2 antag: 2; NPY2 pot ag: -13; Furin inhibitor: -18; Cl transport mod: -5.6*; KCC2 sec1: 0.009; KCC2 bumet counter: 0.0068; KCC2 secondary2: 0.029; HEK counter1: 0.0074; KCC2 ouabain: 0.066; HEK293 Tl flux2: 0.0098

How did O=C(/C=C/c1ccccc1)Nc1scc(-c2ccccc2)c1C(=O)O do in these assays?
NPY1 pot ag: 13; NPY-Y1 antag: -7; NPY2 pot ag: 4; Furin inhibitor: -24; Cl transport mod: -7.1*; KCC2 sec1: 0.0092; KCC2 bumet counter: inconclusive; KCC2 secondary2: 0.026*; HEK counter1: 0.008; KCC2 ouabain: 0.013*; HEK293 Tl flux2: 0.011

Results for CC1CCCCC1NC(=S)NC(=O)c1cccs1 (configuration not stated) ?
NPY1 pot ag: 12; NPY2 pot ag: -13; Furin inhibitor: -17; Cl transport mod: 117*; KCC2 sec1: 0.027*; KCC2 bumet counter: 0.14*; KCC2 secondary2: 0.032; HEK counter1: 0.058*; KCC2 ouabain: 0.064*; HEK293 Tl flux2: 0.017*

How did Nc1ccn([C@@H]2O[C@H](CO)[C@@H](O)C2O)c(=O)n1 (some centres not stated) do in these assays?
NPY1 pot ag: -4; NPY-Y1 antag: 3; NPY2 pot ag: 9; Cl transport mod: -0.085

Results for COc1ccc(NC(=O)CSc2nccn2-c2ccccc2)c(OC)c1 ?
NPY1 pot ag: -11; NPY-Y1 antag: -3; NPY-Y2 antag: 4; NPY2 pot ag: -1; Furin inhibitor: -20; Cl transport mod: -0.093

What do the screens show for `S=c1[nH]nc(COc2cccc3ccccc23)n1Cc1ccccc1`?
NPY1 pot ag: 12; NPY2 pot ag: 8; Furin inhibitor: -1; Cl transport mod: 0.057

How did O=C(NC(=S)Nc1cc(S(=O)(=O)N2CCOCC2)ccc1O)c1ccco1 do in these assays?
NPY1 pot ag: -11; NPY-Y1 antag: 1; NPY2 pot ag: 12; Furin inhibitor: -16; Cl transport mod: 0.052

How did N#C/C(=C\c1ccc(Cl)cc1)C(=O)Nc1cccnc1 do in these assays?
NPY1 pot ag: -26; NPY2 pot ag: 0; Furin inhibitor: -10; Cl transport mod: -1.4
